ChEMBL document CHEMBL1150332, “Total synthesis of phenanthroindolizidine alkaloids (+/-)-antofine, (+/-)-deoxypergularinine, and their dehydro congeners and evaluation of their cytotoxic activity” (Bioorg Med Chem, 2008)
Values after ≈ are worked out from the molar mass of the structure shown. Active and inactive are the calls of the source. No cut-off for these calls is given here.

What was measured:
Type in all cases: functional, cell-based
[1] = system: A549; experiment: Cytotoxicity against human A549 cells after 72 hrs by sulforhodamine B assay; settings: for EC50: A549, 72 h
Summary of the method: (§1)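 SRB assay following NCI procedure; 72 h continuous exposure. Cells grown at 37 °C, 5% CO2, humidified, in RPMI-1640 with 25 mM HEPES, 2% (w/v) sodium bicarbonate, 10% (v/v) FBS, 100 µg/mL kanamycin. Compounds from DMSO stocks, final DMSO ≤1% (v/v). EC50 (µg/mL, 50% cell-number reduction) interpolated from dose-response; triplicate tests; doxorubicin positive control.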

[2] = system: KB; experiment: Cytotoxicity against human KB cells after 72 hrs by sulforhodamine B assay; summary of the method: as §1
[3] = Cytotoxicity against human KB-VIN cells after 72 hrs by sulforhodamine B assay; settings: KBVIN; summary of the method: as §1
[4] = system: MCF7; experiment: Cytotoxicity against human MCF7 cells after 72 hrs by sulforhodamine B assay; settings: for EC50: MCF7, 72 h; summary of the method: as §1

| Compound | Activity [1] | Activity [2] | EC50 [3] | Activity [4] | EC50 [2] | EC50 [4] | EC50 [1] |
| --- | --- | --- | --- | --- | --- | --- | --- |
| COc1ccc2cc(/C=C/C(=O)O)c3cc(OC)c(OC)cc3c2c1 | inactive | inactive | 14.7 mg/L (≈ 43.5 µM) | inactive | – | – | – |
| COc1ccc2c(c1)c1cc(OC)c(OC)cc1c1cc[nH]c(=O)c21 | inactive | inactive | 7.39 mg/L (≈ 22 µM) | inactive | – | – | – |
| COc1ccc2cc(/C=C/C(=O)N=[N+]=[N-])c3cc(OC)c(OC)cc3c2c1 | inactive | – | 9.36 mg/L (≈ 25.8 µM) | – | 13.5 mg/L (≈ 37.2 µM) | 8.29 mg/L (≈ 22.8 µM) | – |
| COc1ccc2c3c(c4cc(OC)c(OC)cc4c2c1)C(=O)N1CCCC1C3 (stereo not given) | – | – | 1.16 mg/L (≈ 3.07 µM) | – | 1.39 mg/L (≈ 3.68 µM) | 2.14 mg/L (≈ 5.67 µM) | 1.15 mg/L (≈ 3.05 µM) |
| COc1ccc2c3c(c4cc(OC)c(OC)cc4c2c1)CC1CCCN1C3 (racemic) [(+/-)-ANTOFINE] | – | – | 0.00083 mg/L (≈ 0.00228 µM) | – | 0.00043 mg/L (≈ 0.00118 µM) | 0.0045 mg/L (≈ 0.0124 µM) | 0.00016 mg/L (≈ 0.00044 µM) |
| COc1ccc2c3c(c4cc(OC)c(OC)cc4c2c1)CN1CCCC1C3 (racemic) [(+/-)-DEOXYTYLOPHORININE] | – | – | 0.016 mg/L (≈ 0.044 µM) | – | 0.023 mg/L (≈ 0.0633 µM) | 0.043 mg/L (≈ 0.118 µM) | 0.011 mg/L (≈ 0.0303 µM) |
| COc1ccc2c(c1)c1cc(OC)c(OC)cc1c1cc3[n+](cc21)CCC3.[Br-] [DEHYDROANTOFINE BROMIDE] | – | – | 5.14 mg/L | – | 5.37 mg/L | 1.29 mg/L | 0.49 mg/L |
| COc1ccc2c(c1)c1cc(OC)c(OC)cc1c1cc3[n+](cc21)CCC3.[Cl-] [DEHYDROANTOFINE CHLORIDE] | – | – | 0.33 mg/L | – | 0.93 mg/L | 1.72 mg/L | 0.73 mg/L |
| COc1ccc2c(c1)c1cc(OC)c(OC)cc1c1c[n+]3c(cc21)CCC3.[Br-] [DEOXYPERGULARININE BROMIDE] | – | – | 8.26 mg/L | – | 0.29 mg/L | 1.18 mg/L | 0.32 mg/L |
| COc1ccc2c(c1)c1cc(OC)c(OC)cc1c1c[n+]3c(cc21)CCC3.[Cl-] [DEOXYPERGULARININE CHLORIDE] | – | – | 5.66 mg/L | – | 0.95 mg/L | 1.49 mg/L | 1.06 mg/L |
